Assay results taken from ChEMBL document CHEMBL2046351, “Discovery of cyclic sulfone hydroxyethylamines as potent and selective β-site APP-cleaving enzyme 1 (BACE1) inhibitors: structure-based design and in vivo reduction of amyloid β-peptides” (J Med Chem, 2012).

Columns and labels:
[1] = target: Cathepsin D (Homo sapiens, UniProt P07339); experiment: Inhibition of human recombinant CatD using Mca-GKPILFFRLK(DNP)-dR-NH2 as substrate after 1 hr by fluorescence analysis
[2] = system: MDR1 (human); experiment: Apparent permeability across MDCK cells expressing human MDR1 at 5 uM after 2 hrs by LC-MS analysis; type: ADME, cell-based, Canis lupus familiaris; details: dog
Summary of the method: (§1)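 MDCK cells retrovirally transduced with human MDR1, seeded on transwells ≥3 days; bidirectional transport at 5 μM, 2 h, 37 °C, LC/MS quantitation. Papp = (dQ/dt)/(A·C0), A 0.11 cm2; ER = Papp B>A / Papp A>B. Means of at least three experiments.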

[3] = system: MDR1 (human); experiment: Efflux ratio of permeability from basolateral to apical over apical to basolateral side of MDCK cells expressing human MDR1 at 5 uM after 2 hrs by LC/MS analysis; type: ADME, cell-based, Canis lupus familiaris; details: dog; summary of the method: as §1
[4] = target: Beta-secretase 1 (Homo sapiens, UniProt P56817)
[5] = target: Cytochrome P450 3A4 (Homo sapiens, UniProt P08684); experiment: Inhibition of CYP3A4; type: ADME
Cytochrome P450 3A4, sequence (P08684 whole entry): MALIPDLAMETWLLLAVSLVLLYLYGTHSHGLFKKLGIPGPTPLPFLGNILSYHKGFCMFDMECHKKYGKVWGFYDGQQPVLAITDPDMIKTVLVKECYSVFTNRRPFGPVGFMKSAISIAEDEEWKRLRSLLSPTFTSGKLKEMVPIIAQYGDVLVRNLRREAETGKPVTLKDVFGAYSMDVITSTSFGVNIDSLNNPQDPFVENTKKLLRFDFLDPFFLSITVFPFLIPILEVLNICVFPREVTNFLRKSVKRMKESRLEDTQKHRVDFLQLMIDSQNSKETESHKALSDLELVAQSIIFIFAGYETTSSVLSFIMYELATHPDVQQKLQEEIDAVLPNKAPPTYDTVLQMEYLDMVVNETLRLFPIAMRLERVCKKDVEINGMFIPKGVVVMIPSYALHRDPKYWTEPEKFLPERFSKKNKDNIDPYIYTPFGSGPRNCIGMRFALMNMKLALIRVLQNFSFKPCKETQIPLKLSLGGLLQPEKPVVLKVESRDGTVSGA

Beta-secretase 1, sequence (P56817 whole entry): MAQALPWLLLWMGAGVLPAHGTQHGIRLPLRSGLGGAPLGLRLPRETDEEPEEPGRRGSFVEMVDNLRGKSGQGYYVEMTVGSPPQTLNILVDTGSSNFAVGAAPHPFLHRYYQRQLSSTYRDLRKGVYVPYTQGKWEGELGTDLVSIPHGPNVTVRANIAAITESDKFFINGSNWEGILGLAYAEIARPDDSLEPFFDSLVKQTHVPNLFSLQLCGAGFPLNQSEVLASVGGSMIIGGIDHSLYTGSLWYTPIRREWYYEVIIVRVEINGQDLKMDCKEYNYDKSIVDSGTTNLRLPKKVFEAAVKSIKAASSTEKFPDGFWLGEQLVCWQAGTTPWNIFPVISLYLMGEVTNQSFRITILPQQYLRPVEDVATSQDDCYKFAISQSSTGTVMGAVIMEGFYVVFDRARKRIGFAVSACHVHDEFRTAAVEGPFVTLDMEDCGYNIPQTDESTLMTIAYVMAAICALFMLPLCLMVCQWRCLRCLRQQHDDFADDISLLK
Cathepsin D, sequence (P07339 65-162 limits assumed): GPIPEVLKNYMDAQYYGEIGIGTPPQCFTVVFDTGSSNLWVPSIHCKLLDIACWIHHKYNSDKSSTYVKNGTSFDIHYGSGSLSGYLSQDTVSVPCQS
Cathepsin D, sequence (P07339 169-412 limits assumed): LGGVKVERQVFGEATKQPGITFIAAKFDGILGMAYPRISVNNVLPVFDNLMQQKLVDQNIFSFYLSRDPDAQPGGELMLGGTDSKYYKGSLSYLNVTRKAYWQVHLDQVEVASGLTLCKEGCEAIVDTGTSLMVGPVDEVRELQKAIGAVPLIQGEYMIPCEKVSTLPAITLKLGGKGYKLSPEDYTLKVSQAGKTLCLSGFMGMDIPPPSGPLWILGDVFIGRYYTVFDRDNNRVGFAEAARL

SMILES | IC50 [1] [µM] | Papp at 2 h, 5 µM [2] [×10⁻⁶ cm/s] | efflux ratio at 2 h, 5 µM [3] | IC50 [4] [µM] | IC50 [5] [µM]
CC(C)(C)c1cccc(CN[C@H]2CS(=O)(=O)C[C@@H](Cc3cc(F)c(N)c(-c4ccoc4)c3)[C@@H]2O)c1 | 0.51 | 3 | 2 | 0.15 | 
CO[C@@H](Cc1cc(C[C@@H]2CS(=O)(=O)C[C@H](NCc3cccc(C(C)(C)C)c3)[C@H]2O)cc(F)c1N)C(F)(F)F | 1.14 | 9 |  |  | 
CC(C)(C)c1cccc(CN[C@H]2CS(=O)(=O)C[C@@H](Cc3cc(F)c(N)c(OCCF)c3)[C@@H]2O)c1 | 2 | 26 | 16 | 0.043 | 
CC(C)(C)c1cccc(CN[C@H]2CS(=O)(=O)C[C@@H](Cc3cc(F)c(N)c(OC4COC4)c3)[C@@H]2O)c1 | 1.15 | 23 |  |  | 
CC(C)(C)Cc1cc(CN[C@H]2CS(=O)(=O)C[C@@H](Cc3cc(F)c(N)c(OC(C(F)(F)F)C(F)(F)F)c3)[C@@H]2O)no1 | 0.51 | 20 | 8 | 0.007 | 0.4
CC(C)(C)c1cccc(CN[C@H]2CS(=O)(=O)C[C@@H](Cc3cc(F)c(N)c(-c4cc[nH]n4)c3)[C@@H]2O)c1 (racemic) | 0.6 | 20 | 17 | 0.028 | 
CC(C)(C)c1cccc(CN[C@H]2CS(=O)(=O)C[C@@H](Cc3ccc(N)c(OCC(F)(F)F)c3)[C@@H]2O)c1 | 4.37 | 23 | 3 | 0.036 | 
CC(C)(C)c1cccc(CN[C@H]2CS(=O)(=O)C[C@@H](Cc3ccc(N)nc3)[C@@H]2O)c1 (racemic) | > 10 | 17.4 | 16 | 1.62 | 
CC(C)(C)c1cccc(CN[C@H]2CS(=O)(=O)C[C@@H](Cc3ccc4[nH]cc(CC(F)(F)F)c4c3)[C@@H]2O)c1 (racemic) | 1.49 | 2.5 | 7 | 0.12 | 
CCc1cc(C[C@@H]2CS(=O)(=O)C[C@H](NCc3cccc(C(C)(C)C)c3)[C@H]2O)cc(F)c1N | 2 | 23 | 2 | 0.87 | 
CC(C)Oc1cc(C[C@@H]2CS(=O)(=O)C[C@H](NCc3cccc(C(C)(C)C)c3)[C@H]2O)cc(F)c1N | 2.22 | 14 | 3 | 0.043 | 
CC(F)(F)c1cccc(CN[C@H]2CS(=O)(=O)C[C@@H](Cc3cc(F)c(N)c(Br)c3)[C@@H]2O)c1 | 4.16 | 28 | 4 |  | 
COCCOc1cc(C[C@@H]2CS(=O)(=O)C[C@H](NCc3cccc(C(C)(C)C)c3)[C@H]2O)cc(F)c1N | 3.98 | 25 |  |  | 
CC(C)(C)O[C@H]1C[C@@H]1CN[C@H]1CS(=O)(=O)C[C@@H](Cc2cc(F)c(N)c(OC(C(F)(F)F)C(F)(F)F)c2)[C@@H]1O (mixture of isomers) | 3.71 |  | 4 | > 10 | 
CN(C)CC(=O)Nc1ccc(C[C@@H]2CS(=O)(=O)C[C@H](NCc3cccc(C(C)(C)C)c3)[C@H]2O)cc1F | > 10 | 6 |  |  | 
CC(C)(C)c1cccc(CN[C@H]2CS(=O)(=O)C[C@@H](Cc3cc(O)c(N)c(F)c3)[C@@H]2O)c1 | 0.54 | 14 | 27 | 0.12 | 
CC1(C)OCc2ccc(CN[C@H]3CS(=O)(=O)C[C@@H](Cc4cc(F)c(N)c(OC(C(F)(F)F)C(F)(F)F)c4)[C@@H]3O)cc21 | 1.51 | 21 |  |  | 0.7
CC(C)(C)c1cccc(CN[C@H]2CS(=O)(=O)C[C@@H](Cc3cc(F)c(N)c(OC4CCC4)c3)[C@@H]2O)c1 | 0.39 | 6 | 3 | 0.011 | 
CC(C)(C)Cn1cc(CN[C@H]2CS(=O)(=O)C[C@@H](Cc3cc(F)c(N)c(OC(C(F)(F)F)C(F)(F)F)c3)[C@@H]2O)cn1 | 2.81 | 16 | 46 | 0.036 | 6.7
CC(C)(C)c1cccc(CN[C@H]2CS(=O)(=O)C[C@@H](Cc3ccc4[nH]ccc4c3)[C@@H]2O)c1 (racemic) | 5.53 | 10 | 3 | 2.75 | 
CCc1cc(C[C@@H]2CS(=O)(=O)C[C@H](NCc3cccc(C(C)(C)C)c3)[C@H]2O)cc(F)c1NC(=O)CN(C)C | > 10 | 13 |  |  | 
CC(C)(C)c1cccc(CN[C@H]2CS(=O)(=O)C[C@@H](Cc3cc(F)c(N)c(C4CC4)c3)[C@@H]2O)c1 | 1.74 | 16 | 3 | 0.094 | 

SMILES | IC50 [1] [µM] | Papp at 2 h, 5 µM [2] [×10⁻⁶ cm/s] | efflux ratio at 2 h, 5 µM [3] | IC50 [4] [µM] | IC50 [5] [µM]
CC(C)(C)c1cccc(CN[C@H]2CS(=O)(=O)C[C@@H](Cc3cc(F)c(N)c(OCCC(F)(F)F)c3)[C@@H]2O)c1 | 2.4 | 12 | 4 | 0.075 | 
CCc1c[nH]c2ccc(C[C@@H]3CS(=O)(=O)C[C@H](NCc4cccc(C(C)(C)C)c4)[C@H]3O)cc12 (racemic) | 2.48 |  |  | 0.2 | 
CC(C)(CO)c1cccc(CN[C@H]2CS(=O)(=O)C[C@@H](Cc3cc(F)c(N)c(OC(C(F)(F)F)C(F)(F)F)c3)[C@@H]2O)c1 | 0.6 | 12 | 35 | 0.002 | 0.8
C[C@@H](Oc1cc(C[C@@H]2CS(=O)(=O)C[C@H](NCc3cccc(C(C)(C)C)c3)[C@H]2O)cc(F)c1N)C(F)(F)F | 0.48 | 10 | 5 | 0.003 | 
CC(C)(C)c1cccc(CN[C@H]2CS(=O)(=O)C[C@@H](Cc3ccc(N)c(OC(F)(F)F)c3)[C@@H]2O)c1 (racemic) | 7.99 | 15 | 2 | 0.13 | 
Nc1c(F)cc(C[C@@H]2CS(=O)(=O)C[C@H](NCc3cccc(OC(F)(F)F)c3)[C@H]2O)cc1OC(C(F)(F)F)C(F)(F)F | 2.53 | 12 | 6 | 0.044 | 9.2
CC(C)(C)c1cccc(CN[C@H]2CS(=O)(=O)C[C@@H](Cc3ccc4[nH]cc(CC(F)F)c4c3)[C@@H]2O)c1 (racemic) | 1.22 | 6 | 8 |  | 
CC(C)(C)c1cccc(CN[C@H]2CS(=O)(=O)C[C@@H](Cc3cc(F)c(N)c(CCC(F)(F)F)c3)[C@@H]2O)c1 | 0.98 | 11 | 3 | 0.13 | 
CCCOc1cccc(C[C@@H]2CS(=O)(=O)C[C@H](NCc3cccc(C(C)(C)C)c3)[C@H]2O)c1 (relative stereo) | 0.29 | 2 | 1 | 0.67 | 
CC(C)(C)c1cccc(CN[C@H]2CS(=O)(=O)C[C@@H](Cc3cc(F)c(N)c(-c4ccco4)c3)[C@@H]2O)c1 | 0.36 | 2 | 2 | 0.079 | 
CCCOc1cc(CC2CS(=O)(=O)CC(NCc3cccc(C(C)(C)C)c3)[C@H]2O)cc(F)c1N (single isomer, unassigned) | 2.22 | 7 | 3 | 0.056 | 
CCCc1cc(C[C@@H]2CS(=O)(=O)C[C@H](NCc3cccc(C(C)(C)C)c3)[C@H]2O)cc(F)c1N | 1.39 | 7 | 2 | 0.13 | 
CC(C)(C)c1cccc(CN[C@H]2CS(=O)(=O)C[C@@H](Cc3cc(F)c4c(c3)C3(CCC3)CN4)[C@@H]2O)c1 (racemic) | 0.08 | 6 | 3 | 0.56 | 
CCCc1n[nH]c2ccc(C[C@@H]3CS(=O)(=O)C[C@H](NCc4cccc(C(C)(C)C)c4)[C@H]3O)cc12 (racemic) | 1.63 | 30 | 49 | 0.22 | 
CC(C)(C)c1cccc(CN[C@H]2CS(=O)(=O)C[C@@H](Cc3ccc4[nH]ncc4c3)[C@@H]2O)c1 (racemic) | 3.75 | 23 | 11 | 1.45 | 
CC(C)(C)c1cccc(CN[C@H]2CS(=O)(=O)C[C@@H](Cc3cc(F)c(N)c(C[C@H](O)C(F)(F)F)c3)[C@@H]2O)c1 | 1.05 | 13 |  |  | 
CCOC[C@@H](Oc1cc(C[C@@H]2CS(=O)(=O)C[C@H](NCc3cccc(C(C)(C)C)c3)[C@H]2O)cc(F)c1N)C(F)(F)F | 0.23 | 11 |  |  | 
CCOC[C@H](Oc1cc(C[C@@H]2CS(=O)(=O)C[C@H](NCc3cccc(C(C)(C)C)c3)[C@H]2O)cc(F)c1N)C(F)(F)F | 1.23 | 8 |  |  | 
CC(C)(C)c1cccc(CN[C@H]2CS(=O)(=O)C[C@@H](Cc3cc(F)c4c(c3)C3(CCC(F)(F)CC3)CN4)[C@@H]2O)c1 (racemic) | 3.53 |  |  |  | 
Nc1c(F)cc(C[C@@H]2CS(=O)(=O)C[C@H](N)[C@H]2O)cc1OC(C(F)(F)F)C(F)(F)F | > 10 | 13 | 17 | > 10 | 
COCCOC[C@@H](Oc1cc(C[C@@H]2CS(=O)(=O)C[C@H](NCc3cccc(C(C)(C)C)c3)[C@H]2O)cc(F)c1N)C(F)(F)F | 0.25 | 12 |  |  | 
